Activity calls are given as the source filed them.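 Rule for the calls, unless noted: active = viability at or below 10% of carrier control in both of two separate runs; inconclusive = viability at or below 10% in only one of the two runs; inactive = the rest.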

The nature of assay [1]: Her2 expression decrease, cell viability multiplex – SKBR3 breast tumor cells, AlphaScreen, ATP viability, primary screen (AID 461;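 active = Her2 level under about 52% in both replicate screens, with viability over 70% of control, limit read from the data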;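 for Her2 level: lower value means less Her2 protein in the cells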;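 for viability: percent of carrier control wells set as 100% viability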). The following applies: SKBR3 Her2 protein level, 18-24 h, measured here: SKBR3 viability, ATP luminescence, at 10 µM. A general note: Bead proximity is the source of the signal in Alpha formats.
In assay [2] the target is Receptor tyrosine-protein kinase erbB-2 (Homo sapiens) (UniProt P04626). The assay is described as above. The following applies: 18-24 h, at 10 µM, stronger effect = lower value.
Assay [3] can be described thus: reduced viability of SK-BR-3 breast cancer cells – cell-based, 24 h, human, pilot screen (AID 572).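 Note: compound exposure lasted between 18 and 24 h rather than exactly 24 h; 100% = carrier-treated control wells.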 The following applies: SK-BR-3 viability, CellTiter-Glo luminescence, at 10 µM, stronger effect = lower value. On the technique in general: Cellular ATP, detected with luciferase, serves as a proxy for viable cell number.
Assay [4] is described as follows: HUVEC growth inhibition – cell-based, human, primary screen (AID 575;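 active = viability at or below 30% in both replicate assays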;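 note: 100% = median of untreated cell wells with 0.1% DMSO on each plate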). The following applies: HUVEC proliferation, CellTiter-Glo luminescence, 72 h; at 10 µM; stronger effect = lower value. In a few lines:
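Assay system: Primary human umbilical vein endothelial cells | Quantity: 1250 cells per well | Medium: Supplemented EBM, 2% fetal bovine serum | Detection: CellTiter-Glo luminescence measuring cellular ATP | Read-out: % viability vs DMSO wells | Plate: Collagen-coated 384-well format | Times: 72 h exposure, 37 °C, 5% CO2, 30 min RT equilibration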

Assay [5] in a line: H69AR cell proliferation blockers – human, duplicate replicates, primary screen (AID 580;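 active = viability at or under a set limit in both replicates, limit being median viability minus 3 SD, cut at about 48% in these data, passing the limit was not always enough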;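 note: 100% = mean luminescence of untreated wells and 0% = no signal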). The following applies: H69AR lung tumor cells viability, ATP luminescence, 72 h; at 10 µM; stronger effect = lower value.
Assay [6] can be described thus: MRP1 drug-resistance reversers in H69AR cells – cell-based, doxorubicin co-treatment, pilot screen (AID 601;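 active = viability loss from added drug above about 55%, and viability with drug at most 40%, in both replicates, limit read from the data, passing the limit was not always enough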). The following applies: CellTiter-Glo, 72 h, at 10 µM; for differential viability (reversal): stronger effect = higher value.
Assay [7] is described as follows: yeast transport mutant growth inhibition pilot in 384-well plates, post-Golgi transport modulator project (AID 636; in the data active = inhibition above about 31%). The following applies: absorbance 615 nm, about 18 h, stronger effect = higher value.
Assay [8] is described as follows: growth suppression of yeast trafficking mutant, preliminary HTS, modulators of trafficking downstream of Golgi apparatus project, 1536-format plate, OD 615 nm (AID 637; in the data active = inhibition above about 30%). The following applies: yeast transport mutant growth, absorbance 615 nm, 18 h; stronger effect = higher value.
[9] abbreviates: H69AR cells + 2 uM doxorubicin, measured here: viability with 2 uM doxorubicin, stronger effect = lower value.
Where [10] appears, read: H69AR cells, compound alone cytotoxicity.

Sequence of Receptor tyrosine-protein kinase erbB-2 (Homo sapiens) (P04626 whole entry, looked up): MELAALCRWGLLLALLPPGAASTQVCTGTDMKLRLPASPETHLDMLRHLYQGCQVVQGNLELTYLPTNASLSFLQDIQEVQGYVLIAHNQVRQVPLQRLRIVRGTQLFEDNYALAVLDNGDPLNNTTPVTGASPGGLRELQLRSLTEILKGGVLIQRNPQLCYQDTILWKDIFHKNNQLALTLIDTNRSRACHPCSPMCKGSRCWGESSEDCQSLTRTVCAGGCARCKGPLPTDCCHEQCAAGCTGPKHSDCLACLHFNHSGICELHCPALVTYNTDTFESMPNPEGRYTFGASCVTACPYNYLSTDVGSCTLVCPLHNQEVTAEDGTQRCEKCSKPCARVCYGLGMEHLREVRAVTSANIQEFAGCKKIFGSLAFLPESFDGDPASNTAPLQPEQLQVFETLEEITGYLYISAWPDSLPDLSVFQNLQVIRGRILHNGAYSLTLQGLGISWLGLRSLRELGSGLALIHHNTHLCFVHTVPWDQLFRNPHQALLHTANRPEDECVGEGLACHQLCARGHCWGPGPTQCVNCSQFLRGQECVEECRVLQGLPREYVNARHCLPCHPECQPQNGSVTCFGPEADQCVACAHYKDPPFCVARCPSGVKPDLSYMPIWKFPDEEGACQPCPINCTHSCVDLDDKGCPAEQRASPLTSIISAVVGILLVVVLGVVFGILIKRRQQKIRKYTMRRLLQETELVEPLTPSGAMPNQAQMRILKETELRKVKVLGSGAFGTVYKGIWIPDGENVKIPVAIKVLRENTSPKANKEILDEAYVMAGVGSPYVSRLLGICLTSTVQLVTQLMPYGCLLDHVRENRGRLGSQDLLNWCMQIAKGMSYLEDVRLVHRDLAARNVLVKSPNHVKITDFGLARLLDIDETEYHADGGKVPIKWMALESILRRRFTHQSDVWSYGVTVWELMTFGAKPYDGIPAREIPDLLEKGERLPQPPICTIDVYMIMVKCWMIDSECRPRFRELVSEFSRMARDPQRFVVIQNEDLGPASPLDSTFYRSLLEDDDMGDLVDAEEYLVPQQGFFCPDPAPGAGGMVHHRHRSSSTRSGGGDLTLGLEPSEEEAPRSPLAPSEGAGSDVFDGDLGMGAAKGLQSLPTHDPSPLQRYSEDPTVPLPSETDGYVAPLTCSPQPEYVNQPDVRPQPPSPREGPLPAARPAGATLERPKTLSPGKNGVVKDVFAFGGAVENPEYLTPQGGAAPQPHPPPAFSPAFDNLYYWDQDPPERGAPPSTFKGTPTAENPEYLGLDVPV

The term viability denotes a read-out of living cells in per cent, often relative to untreated cells. One may read the inhibition as the change of the read-out against control, counted positive when it falls. On to `Cc1cc(=O)oc2cc(Oc3ncccn3)ccc12`, for which the viability in assay [1] is 98%; in assay [3] it was 98% (inactive); in assay [4] it was 101% (inactive); in assay [5], 83% (inactive); in assay [6] (setting [9]) it was 89.4%; in assay [6] (setting [10]), 83%. In addition, the Her2 level in assay [2] is 106% (inactive). In assay [6] (H69AR cells + 2 uM doxorubicin), the differential viability (reversal) is -6.5% (inactive). The inhibition is -8.4% (inactive) in assay [7] and 16.7% (inactive) in assay [8].

With `COC(=O)c1ccccc1NC(=O)C1CCCCC1C(=O)O` (stereo not given), the viability in assay [1] is 103%; in assay [3] it was 103% (inactive); in assay [4], 91% (inactive); in assay [5] it was 90.3% (inactive); in assay [6] (setting [9]) it was 91.8%; in assay [6] (setting [10]), 90.3%. For the same compound, the Her2 level in assay [2] was 116% (inactive). For the same compound, the differential viability (reversal) in assay [6] (H69AR cells + 2 uM doxorubicin) was -1.56% (inactive). Besides, the inhibition in assay [7] was -2.93% (inactive); in assay [8] it was -9.52% (inactive).

Regarding `CC(C)(C)C(=O)CNS(=O)(=O)c1ccc(S(=O)(=O)NC2CCCC2)cc1`, the viability in assay [1] is 104%; in assay [3] it was 104% (inactive); in assay [4] it was 115% (inactive); in assay [5] it was 98.8% (inactive); in assay [6] (setting [9]), 87.6%; in assay [6] (setting [10]), 98.8%. Moreover, in assay [2], the Her2 level is 92% (inactive). Also, the differential viability (reversal) in assay [6] (H69AR cells + 2 uM doxorubicin) was 11.2% (inactive). For the same compound, the inhibition in assay [7] is -3.56% (inactive); in assay [8], 1.9% (inactive).

Regarding `CCN(CC)CCN1C(=O)C(O)=C(C(=O)c2cccs2)C1c1ccccn1` (stereo not given), the viability in assay [1] is 86%; in assay [3], 86% (inactive); in assay [4] it was 100% (inactive); in assay [5], 98% (inactive); in assay [6] (setting [9]), 79.5%; in assay [6] (setting [10]), 98%. Also, the Her2 level in assay [2] was 82% (inactive). In assay [6] (H69AR cells + 2 uM doxorubicin), the differential viability (reversal) was 18.6% (inactive). The inhibition in assay [7] is -4.86% (inactive); in assay [8] it was -1.59% (inactive).

In the case of `CCCC1C(C#N)=C(N)Oc2n[nH]c(C(C)(C)C)c21` (stereo not given), the viability in assay [1] is 106%; in assay [3] it was 106% (inactive); in assay [4], 95.1% (inactive); in assay [5] it was 105% (inactive); in assay [6] (setting [9]), 94.4%; in assay [6] (setting [10]), 105%. Also, the Her2 level in assay [2] is 99.5% (inactive). Further, in assay [6] (H69AR cells + 2 uM doxorubicin), the differential viability (reversal) was 11% (inactive). Moreover, the figures for the inhibition in assay [7] and in assay [8] were -6.97% (inactive) and -7.58% (inactive), respectively.

Take `Cn1c(=O)c2ncn(CC(=O)NCCOc3ccc(C(C)(C)C)cc3)c2n(C)c1=O`: the viability in assay [1] was 96.5%; in assay [3] it was 96.5% (inactive); in assay [4], 100% (inactive); in assay [5], 76.2% (inactive); in assay [6] (setting [9]), 93.8%; in assay [6] (setting [10]) it was 76.2%. The Her2 level in assay [2] is 110% (inactive). Moreover, the differential viability (reversal) in assay [6] (H69AR cells + 2 uM doxorubicin) was -17.6% (inactive). In addition, the inhibition in assay [7] was -5.45% (inactive); in assay [8], -6.03% (inactive).

As to `COCCn1nnnc1C(c1cccs1)N1CCN(c2cc(C)ccc2C)CC1` (stereo not given), the viability in assay [1] was 107%; in assay [3], 107% (inactive); in assay [4] it was 84.8% (inactive); in assay [5] it was 92.5% (inactive); in assay [6] (setting [9]) it was 90.1%; in assay [6] (setting [10]), 92.5%. Further, the Her2 level in assay [2] is 84.5% (inactive). In addition, the differential viability (reversal) in assay [6] (H69AR cells + 2 uM doxorubicin) is 2.44% (inactive). In addition, the inhibition was 1.3% (inactive) in assay [7] and 1.27% (inactive) in assay [8].

For `COc1ccc(C2CC(c3ccc(Cl)cc3)Nc3nc(NC(=O)c4ccco4)nn32)cc1` (stereo not given), the viability is 90.5% in assay [1]; 90.5% (inactive) in assay [3]; 66.3% (inactive) in assay [4]; 81.2% (inactive) in assay [5]; 90.6% in assay [6] (setting [9]); 81.2% in assay [6] (setting [10]). In addition, the Her2 level in assay [2] was 78% (inactive). The differential viability (reversal) in assay [6] (H69AR cells + 2 uM doxorubicin) was -9.39% (inactive). For the same compound, the inhibition in assay [7] was -5.07% (inactive); in assay [8], 2.46% (inactive).

As for `c1ccc(OCCCn2nnc(-c3cccnc3)n2)cc1`, the viability was 110% in assay [1]; 110% (inactive) in assay [3]; 103% (inactive) in assay [4]; 108% (inactive) in assay [5]; 97.3% in assay [6] (setting [9]); 108% in assay [6] (setting [10]). Further, the Her2 level in assay [2] is 87.5% (inactive). Further, the differential viability (reversal) in assay [6] (H69AR cells + 2 uM doxorubicin) was 10.3% (inactive). The inhibition in assay [7] was -3.68% (inactive); in assay [8], -5.83% (inactive).

With `COc1ccc2nc3oc(C(=O)N4CCCCC4)cc3cc2c1`, the viability in assay [1] is 98%; in assay [3], 98% (inactive); in assay [4], 86.5% (inactive); in assay [5], 86.7% (inactive); in assay [6] (setting [9]), 83.9%; in assay [6] (setting [10]), 86.7%. Moreover, in assay [2], the Her2 level is 90.5% (inactive). The differential viability (reversal) in assay [6] (H69AR cells + 2 uM doxorubicin) was 2.71% (inactive). The inhibition in assay [7] was -5.26% (inactive); in assay [8] it was -3.67% (inactive).

As to `COc1cccc(NC(=O)N2CCCC2C(=O)NC(C)C)c1` (stereo not given), the viability was 112% in assay [1]; 112% (inactive) in assay [3]; 82.6% (inactive) in assay [4]; 99.1% (inactive) in assay [5]; 87.8% in assay [6] (setting [9]); 99.1% in assay [6] (setting [10]). Besides, the Her2 level in assay [2] is 78% (inactive). Besides, the differential viability (reversal) in assay [6] (H69AR cells + 2 uM doxorubicin) is 11.2% (inactive). The values for the inhibition in assay [7] and in assay [8] were -5.07% (inactive) and 9.51% (inactive), respectively.

As for `CCOC(=O)c1[nH]nc(N)c1NC(=O)c1ccc(Cl)cc1Cl`, the viability is 79.5% in assay [1]; 79.5% (inactive) in assay [3]; 89.9% (inactive) in assay [4]; 87.8% (inactive) in assay [5]; 83.8% in assay [6] (setting [9]); 87.8% in assay [6] (setting [10]). The Her2 level in assay [2] was 120% (inactive). In addition, in assay [6] (H69AR cells + 2 uM doxorubicin), the differential viability (reversal) was 3.99% (inactive). Also, the inhibition in assay [7] was 3.6% (inactive); in assay [8] it was 8.89% (inactive).

Regarding `CC(C)CCNC(=O)NC(=O)CSc1nnc(COc2ccccc2Cl)o1`, the viability was 99% in assay [1]; 99% (inactive) in assay [3]; 81% (inactive) in assay [4]; 93% (inactive) in assay [5]; 87.1% in assay [6] (setting [9]); 93% in assay [6] (setting [10]). In assay [2], the Her2 level was 80.5% (inactive). Further, the differential viability (reversal) in assay [6] (H69AR cells + 2 uM doxorubicin) is 5.9% (inactive). For the same compound, the inhibition in assay [7] is -2.24% (inactive); in assay [8], -5.87% (inactive).

As for `O=C(O)C1CC(=O)N(Cc2ccccc2)C1` (stereo not given), the viability in assay [1] is 109%; in assay [3], 109% (inactive); in assay [4], 91.2% (inactive); in assay [5] it was 90.2% (inactive); in assay [6] (setting [9]) it was 89.8%; in assay [6] (setting [10]) it was 90.2%. Further, in assay [2], the Her2 level was 96.5% (inactive). Besides, the differential viability (reversal) in assay [6] (H69AR cells + 2 uM doxorubicin) is 0.445% (inactive). Further, the inhibition is -5.39% (inactive) in assay [7] and 6.23% (inactive) in assay [8].

As to `CC(=O)C1=C(O)C(=O)N(c2ccc(C(=O)O)cc2)C1c1ccccc1` (stereo not given), the viability is 107% in assay [1]; 107% (inactive) in assay [3]; 117% (inactive) in assay [4]; 102% (inactive) in assay [5]; 95.7% in assay [6] (setting [9]); 102% in assay [6] (setting [10]). For the same compound, the Her2 level in assay [2] is 89% (inactive). Also, in assay [6] (H69AR cells + 2 uM doxorubicin), the differential viability (reversal) was 5.88% (inactive). For the same compound, the inhibition was -0.66% (inactive) in assay [7] and 1.8% (inactive) in assay [8].

Consider `Cn1c(=O)c2[nH]c(NCC3CCCO3)nc2n(-c2ccccc2)c1=O` (stereo not given), for which the viability was 94.5% in assay [1]; 94.5% (inactive) in assay [3]; 116% (inactive) in assay [4]; 102% (inactive) in assay [5]; 91.5% in assay [6] (setting [9]); 102% in assay [6] (setting [10]). In addition, in assay [2], the Her2 level was 81% (inactive). Further, the differential viability (reversal) in assay [6] (H69AR cells + 2 uM doxorubicin) is 10.4% (inactive). Moreover, the inhibition was -4.87% (inactive) in assay [7] and 3.67% (inactive) in assay [8].

The values are drawn from PubChem BioAssay.
